# KCNQ1 pot: human KCNQ1 channel potentiation or activation | P51787 | CHO-K1 KCNQ1, thallium flux FluxOR fluorescence; stronger effect = higher value | B-score at 10 µM | 0.35% of 310,000 active | AID 2648;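 active means fluorescence ratio B-score, a plate-corrected score, at least three library SD, with initial intensity B-score within 5 SD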
#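 Schedule – 37 °C overnight plating, 90-min dark dye load, 20-min compound pretreatment · System – stable KCNQ1 CHO-K1 line · Probe or stimulus – thallium- and potassium-containing depolarizing buffer · Measured by – kinetic FluxOR fluorescence, 10 s baseline plus 110 s post-stimulus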
# Kir21 block: blocks the mouse Kir2.1 inward-rectifier potassium channel; P35561; HEK293-Kir2.1, FluxOR thallium flux fluorescence; stronger effect = lower value; B-score at 10 µM; 0.85% of 310,000 active;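 active means fluorescence ratio B-score at or below minus 3 SD of library scores, with starting-brightness B-score within 2 SD, cut at about -4.2 in these data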;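 further: channel flux triggered by added potassium and thallium sulfate stimulus; B-score of peak minus minimum fluorescence over baseline after thallium stimulus; more negative B-score means stronger Kir2.1 block with less thallium influx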
# KCNQ1 block: human KCNQ1 channel inhibition; AID 2642; B-score at 10 µM; 1.3% of 310,000 active; CHO-K1 KCNQ1, FluxOR thallium flux fluorescence; stronger effect = higher value;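 active means compounds whose thallium flux B-score, printed positive for inhibition, exceeds three library SD while starting fluorescence stays within three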;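 further: channel opened by potassium depolarization with thallium stimulus after 20 min compound exposure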
# hERG rescue: compounds protecting human hERG from proarrhythmic drug block | CHO-hERG, FluxOR thallium flux, dofetilide IC70 present | activation (rescue from dofetilide block), less the hit threshold, % at 10 µM | 0.51% of 310,000 active;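 active means activation above the mean of controls blocked by dofetilide plus 5 SD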;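 further: thallium influx through hERG after potassium depolarization seen as dye fluorescence rise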
# Target sequence (Q12809 whole entry, looked up): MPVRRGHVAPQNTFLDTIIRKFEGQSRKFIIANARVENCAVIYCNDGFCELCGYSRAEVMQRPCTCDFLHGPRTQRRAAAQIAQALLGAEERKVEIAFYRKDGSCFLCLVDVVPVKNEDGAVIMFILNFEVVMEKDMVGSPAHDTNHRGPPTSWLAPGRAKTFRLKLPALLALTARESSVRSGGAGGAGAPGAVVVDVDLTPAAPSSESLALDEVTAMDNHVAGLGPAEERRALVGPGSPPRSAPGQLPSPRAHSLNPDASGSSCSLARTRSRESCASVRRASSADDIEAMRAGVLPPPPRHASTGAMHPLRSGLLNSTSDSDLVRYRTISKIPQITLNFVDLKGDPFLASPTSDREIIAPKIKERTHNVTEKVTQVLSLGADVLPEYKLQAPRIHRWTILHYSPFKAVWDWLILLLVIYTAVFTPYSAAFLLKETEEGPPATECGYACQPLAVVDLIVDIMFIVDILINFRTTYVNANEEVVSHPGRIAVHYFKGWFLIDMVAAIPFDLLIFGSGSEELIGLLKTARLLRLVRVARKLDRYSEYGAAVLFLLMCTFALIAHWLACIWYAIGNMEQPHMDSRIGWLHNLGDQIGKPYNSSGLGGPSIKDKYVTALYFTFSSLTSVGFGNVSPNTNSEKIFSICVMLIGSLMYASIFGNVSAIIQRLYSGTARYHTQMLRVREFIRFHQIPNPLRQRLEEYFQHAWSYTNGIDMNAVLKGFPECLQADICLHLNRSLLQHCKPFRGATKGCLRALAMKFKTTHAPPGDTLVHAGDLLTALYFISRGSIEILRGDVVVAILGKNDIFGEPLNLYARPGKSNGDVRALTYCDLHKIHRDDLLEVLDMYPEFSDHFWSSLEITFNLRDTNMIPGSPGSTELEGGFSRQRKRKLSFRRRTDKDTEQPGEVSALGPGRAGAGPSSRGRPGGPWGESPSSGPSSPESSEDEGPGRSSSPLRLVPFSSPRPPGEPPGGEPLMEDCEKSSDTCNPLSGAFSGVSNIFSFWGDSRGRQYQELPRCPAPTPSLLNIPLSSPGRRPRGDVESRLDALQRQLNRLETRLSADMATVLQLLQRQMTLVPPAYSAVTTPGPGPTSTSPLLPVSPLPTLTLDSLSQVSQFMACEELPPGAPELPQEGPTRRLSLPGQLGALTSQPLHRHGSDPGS
# KCNK3 block: human KCNK3 channel inhibition, primary screen; CHO-KCNK3 thallium flux, FluxOR fluorescence; stronger effect = lower value; B-score at 10 µM; 0.84% of 340,000 active; AID 602410;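 active means B-score under library mean minus 4 SD, starting fluorescence ratio at most library mean plus 5 SD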;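 further: more negative B-score means stronger inhibition of thallium flux through KCNK3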
# KCNK9 inh: human KCNK9 channel inhibition; 1.2% of 310,000 active; B-score at 10 µM; Q9NPC2; HEK293 KCNK9, FluxOR thallium flux fluorescence; stronger effect = lower value;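 active means ratio B-score over 3 SD below the library mean, with starting fluorescence within 5 SD of its mean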;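 further: negative B-score means less thallium flux so channel inhibition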
# KCNQ1 block val: confirmation of human KCNQ1 potassium channel inhibitors; inhibition, % at 10 µM; 93% of 1,600 active; KCNQ1 cell line, FluxOR thallium flux fluorescence; shares compounds with KCNQ1 block; AID 588353;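 active means primary screen active, with duplicate mean exceeding buffer control mean plus 3 SD of buffer wells, cut at about 28% in these data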
# CHO Tl flux: KCNQ1 inhibitor counter-screen hit in parental CHO cells; shares compounds with KCNQ1 block; parental CHO-K1, FluxOR thallium flux fluorescence ratio; stronger effect = lower value; zero means no signal rise above baseline; fluorescence ratio (Tl flux) at 10 µM; 21% of 1,600 active; AID 588366;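 active means mean of duplicate thallium-flux fluorescence ratios in parental host cells more than 5 SD below the buffer control mean, cut at about 0.38 in these data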;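 further: ratio is peak minus minimum fluorescence divided by baseline fluorescence; actives read low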
# KCNQ1 ephys val: blocks human KCNQ1 current in automated patch clamp. AID 624120. shares compounds with KCNQ1 block. 20% of 490 active. KCNQ1-CHO cells. calls only at 10 µM;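 active means KCNQ1 current drop exceeding 3 SD of negative control wells, seen in both duplicate runs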;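 further: steady state current during a 2 s step from -80 to +40 mV; negative values mean current inhibition and positive values mean potentiation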
# KCNQ2 inh: selectivity of KCNQ1 inhibitors: inhibition of rat KCNQ2 channel | shares compounds with KCNQ1 block | KCNQ2 cells, FluxOR thallium flux fluorescence | inhibition, % at 10 µM | 71% of 1,600 active;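 active means mean percent inhibition of the KCNQ2 thallium signal more than 5 SD above the buffer-only control wells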;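 further: KCNQ2 expressed in CHO cells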
# KCNQ1-KCNE1 inh: human KCNQ1/KCNE1 inhibition in KCNQ1 specificity screen. shares compounds with KCNQ1 block. KCNQ1/KCNE1 cells, FluxOR thallium flux fluorescence. inhibition, % at 10 µM. 77% of 1,600 active. AID 652147;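 active means mean percent inhibition of duplicate wells above the buffer-only control mean plus 3 SD of those controls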
# Numbers stand for hits; i = inactive; nt = not tested or not shown; + = active, no number. Only some compounds are listed: those with a hit (about 3.8% of all), similar ones and a draw of the others.
SMILES,KCNQ1 pot,Kir21 block,KCNQ1 block,hERG rescue,KCNK3 block,KCNK9 inh,KCNQ1 block val,CHO Tl flux,KCNQ2 inh,KCNQ1-KCNE1 inh,others
CC(NC(=O)Nc1nnc(C(F)(F)F)s1)(C(F)(F)F)C(F)(F)F,i,i,7,i,i,i,i,i,i,i,
CCN1CCN(CCNC(=O)c2ccc(/C=C3/Sc4ccccc4N(Cc4cccc(Cl)c4)C3=O)cc2)CC1,i,-5.14,14,i,i,i,80.0,0.336,97.3%,145.0%,
C[C@H](CO)N1C[C@H](C)[C@@H](CN(C)Cc2ccncc2)Oc2c(cccc2N(C)C)C1=O,nt,nt,nt,nt,i,nt,nt,nt,nt,nt,
CCOc1ccc(S(=O)(=O)NCCC(=O)NCC(c2ccc(F)cc2)N2CCOCC2)cc1 (centres undefined),i,i,i,i,i,i,nt,nt,nt,nt,
CCOC(=O)c1cnc(SC)nc1Oc1cccc(NS(=O)(=O)c2ccccc2)c1,i,i,7,i,i,i,56,i,93%,50%,
CC(C)NC(=O)c1sc2nc(-c3cccs3)cc(-c3cccs3)c2c1N,i,i,6,i,nt,i,198,0.28,i,i,
CCOC(=O)c1cnc2ccc(OCC)cc2c1N1CCN(c2ccccc2OC)CC1,i,i,11,i,i,i,130.5,0.335,141.3%,181.5%,
c1ccc2c(-c3nc(C4CCCCC4)no3)cc(-c3ccncc3)nc2c1,i,i,7,i,i,i,84,i,93%,79%,
CC1(C)Oc2ccc(C(=O)N/N=C/c3ccc(O)cc3)cc2NC1=O,i,i,i,i,i,i,nt,nt,nt,nt,
COc1ccc(CC2(C)OC(c3ccc(C)c([N+](=O)[O-])c3)=NN2C(C)=O)cc1 (centres undefined),i,i,i,i,i,i,nt,nt,nt,nt,
CC1CCC(=C(C#N)C(=O)Nc2cccc(Cl)c2)CC1 (centres undefined),i,i,15,i,i,i,96.0,i,93.7%,81.5%,KCNQ1 ephys val=+
CCC(=O)Nc1c2c(nn1-c1ccc(OC)cc1)CSC2,i,i,i,i,i,i,nt,nt,nt,nt,
CCc1ccccc1OCCCCN1CCCC1,i,i,i,i,i,i,nt,nt,nt,nt,
COc1cc(CNCCCN2CCOCC2)ccc1OCC(=O)NC(C)(C)C,i,i,i,i,i,i,nt,nt,nt,nt,
CCCCNC(=O)Cn1c(=O)oc2cc(S(=O)(=O)N3CC(C)CC(C)C3)ccc21 (centres undefined),i,i,i,i,i,i,nt,nt,nt,nt,
Cc1cccc(Cn2nc(C(C)(C)C)cc2C(=O)Nc2ccc(F)cc2)c1,i,i,12,i,i,i,175.0,0.22,144.0%,+,
COc1ccc(NC(=O)CS(=O)CC(=O)Nc2cccnc2)cc1 (centres undefined),i,i,i,i,i,i,nt,nt,nt,nt,
N#Cc1ccc(NC(=O)COC(=O)c2cccnc2Cl)cc1,nt,nt,nt,nt,i,nt,nt,nt,nt,nt,
COC(=O)c1ccc(OCCN2CCCCCC2)cc1,i,i,i,i,i,i,nt,nt,nt,nt,
CCN1CCN(C(=O)C2CC(=O)N(c3ccc(Cl)cc3)C2)CC1 (centres undefined),i,i,i,i,i,i,nt,nt,nt,nt,
Clc1ccc(-c2cc3ccccc3[nH]2)cc1,i,i,6,i,i,i,124,i,i,98%,
CCN1CCN(CCNC(=O)c2ccc3nc(-c4cccc(C)c4)c(-c4cccc(C)c4)nc3c2)CC1,i,i,8,i,i,i,76.0,0.315,91.3%,162.5%,
C=CCOc1ccc(CNCC2CCCO2)cc1 (centres undefined),i,i,i,i,i,i,nt,nt,nt,nt,
O=C(c1ccc(S(=O)(=O)N2CCCCCC2)cc1)N1CCN(c2ccccc2)CC1,i,i,i,i,i,i,nt,nt,nt,nt,
COC(=O)c1cc(NC(=O)Nc2cccc(Cl)c2)ccc1Cl,i,i,6,i,i,i,62.0,i,i,i,
SMILES,KCNQ1 pot,Kir21 block,KCNQ1 block,hERG rescue,KCNK3 block,KCNK9 inh,KCNQ1 block val,CHO Tl flux,KCNQ2 inh,KCNQ1-KCNE1 inh,others
CN(c1ccccc1)S(=O)(=O)c1ccc(C(=O)OCC(=O)NCc2cccs2)cc1,i,i,6,i,i,i,38.5,i,69.3%,i,
COCCn1c(N)c(N(Cc2ccccc2)C(=O)COc2ccccc2F)c(=O)[nH]c1=O,nt,nt,nt,nt,i,nt,nt,nt,nt,nt,
CC1CCN(CCCOc2ccc(Br)cc2Cl)CC1,i,-7.6,7,i,i,i,62,i,i,90%,
O=C(CN1CCN(CN2C(=O)NC3(CCCCCC3)C2=O)CC1)Nc1ccc(F)cc1,nt,nt,nt,nt,i,nt,nt,nt,nt,nt,
COc1ccccc1-n1c(-c2ccc(Cl)cc2)c[nH]c1=S,i,i,i,i,i,i,nt,nt,nt,nt,
CCOC(=O)c1c(SCCN2CCCCC2)n(-c2ccccc2)c(=S)n(-c2ccccc2)c1=O,nt,nt,nt,nt,i,nt,nt,nt,nt,nt,
COc1cc(NC(=O)CCc2c(C)noc2C)c(Cl)cc1C(=O)O,nt,nt,nt,nt,i,nt,nt,nt,nt,nt,
CC1CCCC(NC(=S)Nc2cccc(S(=O)(=O)N(C)C)c2)C1C (centres undefined),i,i,8,i,i,i,35,i,i,i,
CC(NS(=O)(=O)OCC(Cl)(Cl)Cl)c1ccc(Br)cc1 (centres undefined),i,-7.11,7,i,i,i,126.5,i,73.3%,104.0%,KCNQ1 ephys val=i
CC1CN(S(=O)(=O)c2cccc(C(=O)Nc3ccccc3N3CCCCC3)c2)CC(C)O1 (centres undefined),i,i,7,i,i,i,75.5,i,113.7%,87.5%,
COc1c(C)cc(C(=O)C2CCCN(C(=O)c3csc(C)n3)C2)cc1C (centres undefined),i,i,i,i,i,i,nt,nt,nt,nt,
CC1CCCCC1NC(=S)Nc1ccc(SC(F)F)cc1 (centres undefined),i,i,7,i,i,i,66,i,i,40%,
